From ChEMBL document CHEMBL2163327, “Design, synthesis, and evaluation of potential prodrugs of DFMO for reductive activation” (Bioorg Med Chem Lett, 2012)

Assays:
Trypanosoma brucei [1] = assay: Antitrypanosomal activity against wild type Trypanosoma brucei bloodstream form assessed as growth inhibition after 3 days by Alamar blue assay; assay type: functional, organism-based; conditions: 72 h
Method in brief: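 Bloodstream-form T. brucei seeded at 1 × 10³ per mL in growth medium with a range of test compound concentrations; 3 days at 37 °C, then alamarBlue added and incubation continued 16 h before reading.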

Trypanosoma brucei [2] = assay: Activity of His-tagged Trypanosoma brucei nitroreductase assessed as oxidation of NADH
Method in brief: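 Purified His-tagged T. brucei nitroreductase (TbNTR) incubated with test compound; NADH consumption followed as change in absorbance at 340 nm.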

Trypanosoma brucei [3] = assay: Antitrypanosomal activity against Trypanosoma brucei bloodstream form overexpressing nitroreductase assessed as growth inhibition after 3 days by Alamar blue assay; assay type: functional, organism-based; conditions: 72 h
Method in brief: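 Bloodstream-form T. brucei induced to express elevated nitroreductase, with non-induced parasites as controls. Parasites seeded at 1 × 10³ mL⁻¹ in growth medium with a range of test-compound concentrations and incubated 3 days at 37 °C. alamarBlue was then added for a further 16 h as the viability read-out.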

IC50 (Trypanosoma brucei [1])	Activity (Trypanosoma brucei [2])	Compound	IC50 (Trypanosoma brucei [3])
> 100 µM	140 nmol/min/mg	O=C(NCCCC(NC(=O)OCc1ccc([N+](=O)[O-])cc1)(C(=O)O)C(F)F)OCc1ccc([N+](=O)[O-])cc1 (configuration not stated)	
> 100 µM	203 nmol/min/mg	NCCCC(N)(C(=O)OCc1ccc([N+](=O)[O-])cc1F)C(F)F (configuration not stated)	
8.3 µM	21 nmol/min/mg	NCCCC(N)(C(=O)O)C(F)F (configuration not stated) [EFLORNITHINE]	
> 100 µM	33 nmol/min/mg	NC(CCCNC(=O)OCc1ccc([N+](=O)[O-])cc1)(C(=O)O)C(F)F (configuration not stated)	
> 100 µM	227 nmol/min/mg	NCCCC(NC(=O)OCc1ccc([N+](=O)[O-])cc1F)(C(=O)O)C(F)F (configuration not stated)	
> 100 µM	312 nmol/min/mg	O=C(NCCCC(NC(=O)OCc1ccc([N+](=O)[O-])cc1F)(C(=O)O)C(F)F)OCc1ccc([N+](=O)[O-])cc1F (configuration not stated)	
> 100 µM	60 nmol/min/mg	NCCCC(N)(C(=O)OCc1ccc([N+](=O)[O-])cc1)C(F)F (configuration not stated)	
> 100 µM	42 nmol/min/mg	NCCCC(NC(=O)OCc1ccc([N+](=O)[O-])cc1)(C(=O)O)C(F)F (configuration not stated)	

Compound	IC50 (Trypanosoma brucei [1])	Activity (Trypanosoma brucei [2])	IC50 (Trypanosoma brucei [3])
CC1CS(=O)(=O)CCN1/N=C/c1ccc([N+](=O)[O-])o1 (configuration not stated) [NIFURTIMOX]	1.83 µM	423 nmol/min/mg	0.26 µM
NC(CCCNC(=O)OCc1ccc([N+](=O)[O-])cc1F)(C(=O)O)C(F)F (configuration not stated)	39.5 µM	260 nmol/min/mg	39.9 µM
